Experimental data from ChEMBL document CHEMBL2021883, “Amino acid, dipeptide and pseudodipeptide conjugates of ring-substituted 8-aminoquinolines: synthesis and evaluation of anti-infective, β-haematin inhibition and cytotoxic activities” (Eur J Med Chem, 2012).
In brackets after ≈: the same amount, converted by molar mass. Activity calls are given as the source filed them. Unless noted, no cut-off for these calls is given here.

How the values were obtained:
Plasmodium falciparum [1] = assay: Antimalarial activity against chloroquine-sensitive Plasmodium falciparum D6 assessed as plasmodial LDH activity; format: functional, organism-based
Plasmodium falciparum [2] = assay: Antimalarial activity against chloroquine-resistant Plasmodium falciparum W2 assessed as plasmodial LDH activity; format: functional, organism-based
Vero = assay: Cytotoxicity against african green monkey Vero cells upto 23.8 […] by neutral dye assay; format: cell-based, Chlorocebus sabaeus
Method in brief: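 Vero monkey kidney cells were exposed to compound up to a highest concentration of 23.8, with viability read by neutral red uptake.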

[3] = Inhibition of beta-hematin formation; format: functional
Leishmania donovani = assay: Antileishmanial activity against Leishmania donovani promastigote by Alamar Blue assay; format: functional, organism-based
[4] = Selectivity index, ratio of IC50 for african green monkey Vero cells to IC50 for chloroquine-resistant Plasmodium falciparum W2; format: toxicity, cell-based; settings: Vero cells versus Plasmodium falciparum W2, read-out: Ratio IC50
Staphylococcus aureus [5] = assay: Antimicrobial activity against Staphylococcus aureus ATCC 29213 by CLSI method; format: functional, organism-based
Staphylococcus aureus [6] = assay: Antimicrobial activity against methicillin-resistant Staphylococcus aureus ATCC 43300 by CLSI method; format: functional, organism-based
[7] = test system: Mycobacterium intracellulare; assay: Antimicrobial activity against Mycobacterium intracellulare ATCC 23068 by Franzblau method; format: functional, organism-based
Escherichia coli = assay: Antimicrobial activity against Escherichia coli ATCC 35218 by CLSI method; format: functional, organism-based
Pseudomonas aeruginosa = assay: Antimicrobial activity against Pseudomonas aeruginosa ATCC 27853 by CLSI method; format: functional, organism-based
Method in brief: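 Antibacterial testing used CLSI/NCCLS broth dilution for aerobically growing bacteria, with 20 as the highest test concentration.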

Aspergillus fumigatus = assay: Antifungal activity against Aspergillus fumigatus; format: functional, organism-based
Method in brief: (§1)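 Yeasts and A. fumigatus were tested by broth microdilution following the NCCLS antifungal standards. The highest test concentration was 20.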

Cryptococcus neoformans = assay: Antifungal activity against Cryptococcus neoformans; format: functional, organism-based; method in brief: as §1
Candida albicans [8] = assay: Antifungal activity against Candida albicans at 20 ug/ml; format: functional, organism-based
Method in brief: (§2)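 Broth dilution antifungal testing followed the NCCLS reference method for yeasts, with 20 as the highest test concentration. MIC was the lowest concentration with no detectable growth. MFC was the lowest concentration killing the organism.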

Candida albicans [9] = assay: Fungicidal activity against Candida albicans at 20 ug/ml; format: functional, organism-based; method in brief: as §2
[10] = Selectivity index, ratio of IC50 for african green monkey Vero cells to IC50 for chloroquine-sensitive Plasmodium falciparum D6; format: toxicity, cell-based; settings: Vero cells versus Plasmodium falciparum D6, read-out: Ratio IC50
Plasmodium berghei = assay: Antimalarial activity against Plasmodium berghei blood-schizont in mouse malaria model assessed as elimination of parasitemia at 100 mg/kg, po for 4 days for 4 days measured after 7 days; format: functional, organism-based; parameters: dose 100 mg/kg
Method in brief: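 P. berghei-infected mice, 6 per group, received compound orally once daily for 4 days at 10, 25, 50 or 100 mg/kg/day. "Active" meant all treated animals were parasitaemia-negative up to D+7. "Curative" meant complete parasite elimination with survival to D+60. Outcomes were recorded as cured/total.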

[11] = Plasmodium falciparum, W2, read-out: IC50
[12] = Leishmania donovani, read-out: IC50
[13] = Plasmodium falciparum, D6, read-out: IC50

| Compound | IC50 (Plasmodium falciparum [1]) | IC50 (Plasmodium falciparum [2]; [11]) [mg/L] | IC50 (Vero) | IC50 [3] [µM] | IC90 (Leishmania donovani) | IC50 (Leishmania donovani; [12]) [mg/L] | selectivity ratio [4] | Activity (Staphylococcus aureus [5]) | Activity (Staphylococcus aureus [6]) | Activity [7] | Activity (Escherichia coli) | Activity (Pseudomonas aeruginosa) | Activity (Aspergillus fumigatus) | IC50 (Cryptococcus neoformans) [mg/L] | MFC (Cryptococcus neoformans) [mg/L] | MIC (Cryptococcus neoformans) [mg/L] | Activity (Candida albicans [8]) | Activity (Candida albicans [9]) | IC50 (Plasmodium falciparum [1]; [13]) [mg/L] | IC90 (Leishmania donovani; Leishmania donovani) [mg/L] | further results |
| --- | --- | --- | --- | --- | --- | --- | --- | --- | --- | --- | --- | --- | --- | --- | --- | --- | --- | --- | --- | --- | --- |
| COc1cc(NC(C)CCCNC(=O)[C@@H](CCCN)NC(=O)[C@H](N)CCCN)c2ncccc2c1 (some centres not stated) | Not Active | 4.76 (≈ 9.76 µM) | Non-toxic | 420 | inactive | 40 (≈ 82 µM) | > 5 | inactive | inactive | inactive | inactive | inactive | inactive | 3.5 (≈ 7.18 µM) | 5 (≈ 10.3 µM) | 5 (≈ 10.3 µM) | inactive | inactive |  |  |  |
| COc1cc(NC(C)CCCNC(=O)[C@H](CCCCN)NC(=O)[C@@H](N)CCCCN)c2nc(C(C)(C)C)ccc2c1 (some centres not stated) |  | 0.4 (≈ 0.7 µM) | Non-toxic | 73 |  | 19 (≈ 33.2 µM) | > 59.5 | inactive | inactive | inactive | inactive | inactive | inactive | 3.5 (≈ 6.12 µM) | 5 (≈ 8.74 µM) | 5 (≈ 8.74 µM) | inactive | inactive | 0.63 (≈ 1.1 µM) | 39 (≈ 68.2 µM) | selectivity ratio [10]: > 37.7; Activity (Plasmodium berghei): Active |
| COc1cc(NC(C)CCCNC(=O)C[C@H](NC(=O)[C@@H](N)CCCNC(=N)N)C(=O)O)c2ncccc2c1 (some centres not stated) |  | 2.9 (≈ 5.47 µM) | Non-toxic | 120 | inactive |  | > 8.2 | inactive | inactive | inactive | inactive | inactive |  |  |  |  |  |  | 3 (≈ 5.65 µM) |  | IC50 (Leishmania donovani): Not Active; selectivity ratio [10]: > 7.9 |
| COc1cc(NC(C)CCCNC(=O)[C@@H](CCCCN)NC(=O)[C@H](N)CCCCN)c2ncccc2c1 (some centres not stated) | Not Active |  | Non-toxic | 310 |  | 3.5 (≈ 6.79 µM) |  | inactive | inactive | inactive | inactive | inactive | inactive | 3.5 (≈ 6.79 µM) | 5 (≈ 9.7 µM) | 5 (≈ 9.7 µM) | inactive | inactive |  | 7 (≈ 13.6 µM) | IC50 (Plasmodium falciparum [2]): Not Active |
| COc1cc(NC(C)CCCNC(=O)CC[C@H](NC(=O)[C@@H](N)CCCCN)C(=O)O)c2nc(C(C)(C)C)ccc2c1 (some centres not stated) | Not Active |  | Non-toxic | > 1000 | inactive |  |  | inactive | inactive | inactive | inactive | inactive | inactive | 15 (≈ 26.2 µM) | 20 (≈ 34.9 µM) | 20 (≈ 34.9 µM) | inactive | inactive |  |  | IC50 (Plasmodium falciparum [2]): Not Active; IC50 (Leishmania donovani): Not Active |
| COc1cc(NC(C)CCCNC(=O)[C@@H](CCCNC(=N)N)NC(=O)[C@H](N)CCCNC(=N)N)c2ncccc2c1 (some centres not stated) |  | 1.7 (≈ 2.97 µM) | Non-toxic | 32 |  | 17 (≈ 29.7 µM) | > 14 | inactive | inactive | inactive | inactive | inactive | inactive | 7 (≈ 12.2 µM) | 10 (≈ 17.5 µM) | 10 (≈ 17.5 µM) | inactive | inactive | 1.3 (≈ 2.27 µM) | 36 (≈ 63 µM) | selectivity ratio [10]: > 18.3 |
| COc1cc(NC(C)CCCNC(=O)[C@H](CCCNC(=N)N)NC(=O)[C@@H](N)CCCNC(=N)N)c2ncccc2c1 (some centres not stated) | Not Active | 4.76 (≈ 8.33 µM) | Non-toxic | 81 | inactive |  | > 5 | inactive | inactive | inactive | inactive | inactive | inactive | 4.5 (≈ 7.87 µM) | 10 (≈ 17.5 µM) | 10 (≈ 17.5 µM) | inactive | inactive |  |  | IC50 (Leishmania donovani): Not Active |
